Screening results as filed in PubChem BioAssay.
This is a sample that favours compounds with a hit; in the whole collection about 1.8% have one here.
NPY-Y1 PAM-ag: human NPY-Y1 potentiation or agonism, primary screen; NPY-Y1 expressing cells, potentiator/agonist activation; hit rate 0.37% among 220,000; P25929; activation, % at 3.6 µM; in the data active means activation above about 33%, passing the limit was not always enough;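 further: cells stimulated with NPY at EC10 then isoproterenol at EC100; 0% = low agonist plus stimulus and 100% = saturating agonist plus stimulus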
Target sequence (P25929 whole entry, looked up): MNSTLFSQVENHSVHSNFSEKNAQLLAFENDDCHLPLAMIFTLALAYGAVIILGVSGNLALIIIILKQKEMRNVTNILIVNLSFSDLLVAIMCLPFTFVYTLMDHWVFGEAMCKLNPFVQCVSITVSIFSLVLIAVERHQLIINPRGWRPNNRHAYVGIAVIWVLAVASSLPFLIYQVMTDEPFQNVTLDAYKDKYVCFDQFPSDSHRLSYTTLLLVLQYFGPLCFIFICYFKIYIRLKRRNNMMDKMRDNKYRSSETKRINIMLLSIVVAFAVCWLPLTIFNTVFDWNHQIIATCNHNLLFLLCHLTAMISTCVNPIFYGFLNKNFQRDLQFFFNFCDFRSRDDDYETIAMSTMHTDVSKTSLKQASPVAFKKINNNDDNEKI
NPY Y1 blocker: blocks the human neuropeptide Y Y1 receptor. P25929. HEK293-CNG Y1 cells, membrane potential fluorescence; NPY at EC95, then isoproterenol. inhibition, % at 3.6 µM. hit rate 1% among 200,000;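 active means inhibition above the campaign mean inhibition of all tested compounds plus 3 SD, cut at about 20% in these data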;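 further: 0% = DMSO wells given NPY plus isoproterenol and 100% = isoproterenol alone without NPY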
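Assay system: HEK293 Y1/CNG channel cell line; Doses: single compound dose of 3.6 µM, 0.4% DMSO; Timing: dye 3 h, compound 60 min room temperature, stimulation 45 min; Technique: Membrane-potential fluorescent dye readout; Measure: % inhibition of NPY effect.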
NPY-Y2 PAM-ag: potentiates or activates human NPY-Y2 receptor. P49146. AID 1359. activation, % at 3.6 µM. cells expressing NPY-Y2, potentiator/agonist read-out. hit rate 0.45% among 220,000; in the data active means activation above about 27%;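 further: cells stimulated with NPY near EC25 plus isoproterenol at EC100; 0% = vehicle plus submaximal agonist and 100% = vehicle plus saturating agonist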
NPY-Y2 antag: NPY-Y2 (human) receptor antagonism | inhibition, % at 2.7 µM | NPY-Y2 expressing cells, antagonist mode | hit rate 0.99% among 140,000 | P49146 | AID 793; in the data active means inhibition above about 17%;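 further: 0% = vehicle with agonist challenge and 100% = reference antagonist with challenge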
An asterisk follows results filed as active; · = no result given.

SMILES	NPY-Y1 PAM-ag	NPY Y1 blocker	NPY-Y2 PAM-ag	NPY-Y2 antag
S=c1[nH]c2ccccc2o1	4	9	-18	·
O=C(CSc1nnc(-c2cccnc2)n1-c1ccc(SC(F)F)cc1)N1CCCc2ccccc21	6	3	9	19*
CCc1cc2c(=O)n(CCC(C)C)c(=S)[nH]c2s1	-10	1	12	·
CCn1c(=N)n(CC(O)COc2cccc(C)c2)c2ccccc21 (stereo unspecified)	-43	20*	-10	21*
CC1=CC(C)(C)n2c(O)c(N=N)c3c(C)c(C)cc1c32	-57	·	-60	·
CCC(C)(C(=O)NC1CCCCC1)N(Cc1ccco1)C(=O)c1ccc2c(c1)OCO2 (stereo unspecified)	-11	49*	-18	43*
CCOC(=O)c1nnn(-c2nonc2N)c1COc1cc(C)c(Cl)c(C)c1	-35	22*	-19	17
Cn1ncc2c(=O)[nH]cnc21	8	3	-3	·
O=C(CSc1nnc(Cc2cccs2)n1Cc1ccco1)Nc1ccc(Cl)cc1Cl	-20	31*	-6	23*
O=C(Cn1nc(-c2ccc(N3CCOCC3)c([N+](=O)[O-])c2)c2ccccc2c1=O)N1CCCCC1	-14	25*	-35	57*
CCN(CC)CCCNC(=S)N(Cc1cccnc1)Cc1cc2cc(C)ccc2[nH]c1=O	6	·	-9	·
COC(=O)Cn1c(=N)n(CCN2CCCCC2)c2ccccc21	-20	0	10	4
Cc1cccc(C)c1NC(=S)NCc1ccncc1	0	·	-3	·
Cc1ccc(C(=O)NC(=S)Nc2ccc3c(c2)OCCO3)c(C)c1	-17	22*	-23	8
CN(C)c1ccc(/C=C/c2ccc3c4ccccc4ccc3[n+]2-c2ccccc2)cc1	30	11	58*	·
C=CCc1cc(OC)ccc1OCC(O)CN1CCN(c2ccc(OC)cc2)CC1 (stereo unspecified)	20	5	4	4
O=C(/C=C/c1ccco1)Nc1cccnc1Cl	14	·	3	·
Cc1ccccc1NC(=O)/C(=C/c1ccccc1)c1ccccc1	0	21*	-12	18*
COc1ccc(-c2cc(C(F)F)n3ncc(C(=O)Nc4cc(C)on4)c3n2)cc1	18	-3	4	·
O=C(Cn1nnc(-c2cccc(C(F)(F)F)c2)n1)NC(=O)NCc1ccco1	-37	14	-23	21*
Cc1cc(C)nc(N/N=C/C2=C(O)CC(c3ccc(F)cc3)CC2=O)n1 (stereo unspecified)	-4	·	-5	·
COc1cc(Cl)cc2c1Sc1ccccc1/C2=C/CCN(C)C	-17	16	-23	9
N=C1C(=O)OCC1c1ccccc1NC(=O)CN1CCOCC1 (stereo unspecified)	6	0	-2	2
CCOC(=O)CCc1c(C)c2ccc(OCC)c(C)c2oc1=O	-16	33*	-11	29*
CCCCn1c(SCC(=O)Nc2nccs2)nc2ccccc2c1=O	11	1	7	1
SMILES	NPY-Y1 PAM-ag	NPY Y1 blocker	NPY-Y2 PAM-ag	NPY-Y2 antag
CN1N=C2c3ccccc3CCCC2C1c1ccc(F)cc1 (stereo unspecified)	-20	·	-41	·
C=CCc1ccccc1OCC(CN1CCCCC1)OC(C)=O (stereo unspecified)	112*	-17	104*	3
O=C(Cc1cccs1)N(Cc1cccs1)C1(C(=O)NC2CCCC2)CCCCC1	-16	51*	-11	50*
Cc1ccc(NC(=O)CCC(=O)c2cccs2)c(O)c1	8	·	0	·
O=C(CSc1nnc(-c2cccs2)o1)N1CCc2ccccc21	-21	7	-17	9
Cc1ccccc1Nc1c(-c2cccnc2)nc2ccc(Br)cn12	79*	-12	74*	·
O=C(O)c1cc2ccccc2c2cc(Br)ccc12	-18	·	-15	·
C=CCSC(=C(C#N)C#N)c1cc2c([nH]1)CCCC2	35*	-10	43*	-2
COCCNC(=O)CCCn1c(=O)c2cc(OC)c(OC)cc2n(CC(=O)Nc2ccc(F)cc2)c1=O	8	-2	3	·
Cc1ccc(Cn2ncc3c(N4CCN(c5ccccc5C)CC4)ncnc32)cc1	-20	27*	-14	12
CC1Cc2ccccc2N1S(=O)(=O)c1cccc(C(=O)NCCCn2ccnc2)c1 (stereo unspecified)	1	3	-7	·
Cc1ccccc1NC1C=CS(=O)(=O)C1 (stereo unspecified)	22	1	107*	0
CCOc1cccc(C(=O)Nc2ccccc2N2CCN(C(=O)C(C)C)CC2)c1	-9	21*	-10	21*
COCCCN(CC(=O)O)S(=O)(=O)c1cccc(Cl)c1	24	4	-10	·
c1ccc(-c2csc3ncnc(NCCCN4CCOCC4)c23)cc1	-9	9	-1	1
CC(=O)n1cc(N(C(=O)CCl)c2ccc([N+](=O)[O-])cc2)c2ccccc21	69*	·	54*	·
C/C(=N\O)C1CCCCC1	1	·	12	·
Cc1cc2c(OCC(O)CN3CCCC3)cccc2[nH]1 (stereo unspecified)	110*	-18	100*	·
Cc1ccc(C(C(=O)NC2CCCC2)N(Cc2ccc3c(c2)OCO3)C(=O)Cc2cccs2)cc1 (stereo unspecified)	-19	15	9	22*
Cc1ccc(NC2=C/C(=N\S(=O)(=O)c3cccs3)c3ccccc3C2=O)c(C)c1	48*	-15	62*	-9
O=C(N/N=C/c1ccc([N+](=O)[O-])o1)c1cc2ccccc2o1	10	·	0	·
COc1ccccc1-n1cnnc1SCC(=O)NCC1CCCO1 (stereo unspecified)	0	-1	15	·
CC1(C)SC(=S)N(/N=C/c2ccc(O)cc2)C1N(O)C(=O)Nc1ccc([N+](=O)[O-])cc1 (stereo unspecified)	38	-17	33*	-5
CCOC(=O)Cn1c(=O)oc2cc(S(=O)(=O)Nc3cccc(C)c3)ccc21	32*	-6	43*	-4
Cc1ccc(C)c(N(CC(=O)NC2CCCC2)C(=O)c2oc(C(C)(C)C)cc2C)c1	-3	27*	0	20*
S=c1[nH]cc(-c2ccccc2)n1-c1cccc(Cl)c1	39*	-6	32*	-2
CCCCn1c(=N)n(CC(O)COc2ccc(C)cc2)c2ccccc21 (stereo unspecified)	-32	61*	-16	47*
COc1ccccc1OCC(O)CNCc1ccc2c(c1)OCO2 (stereo unspecified)	79*	·	48*	·
O=C(/C(=C/c1ccc(Cl)cc1)c1nc2ccccc2[nH]1)c1cccs1	-50	23*	-9	46*
COc1ccc(Nc2nc(N3CCCCC3)nc3ccccc23)c(OC)c1	-24	41*	-7	50*
